Yeast tox = Inhibitors of S. cerevisiae growth, toxicity | S. cerevisiae wild-type growth, A595 turbidity, 16 h | growth inhibition, % at 25 µM (by protocol) | 30,000 tested, 0.3% active | AID 685;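 active = mutant and wild-type yeast strains alike exhibit over 30% growth inhibition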;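 note: 0% = untreated cell controls and 100% = YPD media blanks without cells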
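System – wild-type and eIF2Bepsilon-R284H mutant S. cerevisiae, screened separately · Measured by – absorbance at 595 nm (turbidity) · Timing – 16 h compound exposure during growth at 30 °C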
Yeast eIF2B = eIF2B (yeast) activity modulation; S. cerevisiae eIF2B-epsilon R284H, GCN4-lacZ luminescence; 27,000 tested, 0.91% active; inhibition, % at 25 µM (by protocol);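 active = mutant luminescence inhibited past about 50% while wild type luminescence and mutant growth stay under set limits, limit read from the data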
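Assay system: yeast eIF2B-epsilon R284H mutant carrying GCN4–beta-galactosidase fusion / Buffer or medium: YPD / Incubation: 16 h growth with compound at 30 °C, 90 min Beta-Glo step / Detection: Beta-Glo luminescence after Z-buffer lysis, growth by 595 nm absorbance / Read-out: % inhibition of reporter signal and growth versus controls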
An asterisk follows results filed as active; / = no result given. Rows were chosen to be rich in hits. Some 1% of all compounds tested hit in one or more screens of this group.

SMILES	Yeast tox	Yeast eIF2B
C=CCSc1nnc2c(n1)OC(c1cccnc1)N(C(C)=O)c1ccccc1-2 (stereo not given)	-8.9	54.6*
O=C(c1ccccc1)N1CCN(C(=O)c2ccncc2)CC1	15.7	50.5*
Cc1ccc(SCC(=O)NCCSC(C)(C)C)cc1	9.2	15.9
COc1ccc2[nH]c(=O)c(CN(Cc3nnnn3Cc3ccccc3)CC3CCCO3)cc2c1 (stereo not given)	0.3	-7.2
O=C(Nc1nnc(COc2ccc(Cl)cc2)s1)c1cccs1	2.0	50.3*
Cc1cnc(C(=O)OCC(=O)c2csc(N3CCCCC3)n2)cn1	-4.3	32.7
CCC(C)NC(=O)CSc1nnc(-c2cc(-c3cccs3)nc3ccccc23)o1 (stereo not given)	17.1	/
Cc1cc2n(c(=O)c1C#N)CCCN2c1ccccc1	/	15.4
CN1CCc2nc(SCCOc3ccccc3)c(C#N)cc2C1	16.4	69.8*
CCOCCCNC(=O)c1c[nH]c2ccc(C)cc2c1=O	-3.3	52.3*
CCOc1ccc(NC(=O)CC2CC(C)(C)OC2=O)cc1 (stereo not given)	3.3	6.3
O=C(NC1CCCCC1)Sc1ccc(Cl)cc1	40.9*	9.4
COc1ccc(-c2noc(-c3ccccc3C(=O)N3CCOCC3)n2)cc1	-8.3	-6.9
Cc1ccc2c(c1)N(CC(=O)NCc1cccnc1)C(=O)CO2	2.7	58.7*
CCN1CCN(Cc2ccc(NC(=O)Nc3cccs3)cc2)CC1	16.2	1.4
CCOc1ccc(N2C(=O)CN=C2Nc2ccccc2F)cc1	2.1	2.3
CCN1CCN(C(c2ccc(OC)cc2)C(O)C(=O)c2c[nH]c3ccccc23)CC1 (stereo not given)	21.0	/
Cc1ccc(Nc2cc(C)nn2-c2nc(C)cc(=O)[nH]2)cc1	78.3*	97.7
O=C(NCC(=O)N(Cc1ccco1)C(C(=O)NC1CCCC1)c1ccncc1)c1cccs1 (stereo not given)	/	-14.9
O=C(Nc1ccon1)c1cc2ccccc2oc1=O	22.6	19.8
c1ccc(N(c2ccccc2)c2nc(-n3ccnc3)nc(-n3ccnc3)n2)cc1	100.9*	94.8
O=C(Nc1cc(Cl)ccc1O)C1CCCO1 (stereo not given)	/	16.7
CN(c1ccccc1)c1nc(-n2ccnc2)nc(-n2ccnc2)n1	-1.9	27.6
c1ccc(SCc2nc(-c3ccccn3)no2)cc1	17.6	63.6*
COc1cc2ccccc2cc1C(=O)Nc1cccnc1	2.4	18.4
SMILES	Yeast tox	Yeast eIF2B
O=C(Cc1ccccc1)N(c1ccc(F)cc1)C1C=CS(=O)(=O)C1 (stereo not given)	7.3	56.1*
COc1ccc(OC)c(NC(=O)Cn2cc(C#N)c3cc(Br)ccc32)c1	-20.3	-20.5
CCC(C)(C)n1nnnc1CN(Cc1cccs1)Cc1cc2cc(OC)ccc2[nH]c1=O	1.8	64.1*
Cc1cc(NCc2ccc(F)cc2Cl)n2nnnc2n1	16.2	64.1*
CN1CCN(C2=Cc3ccccc3Sc3cc(F)c(Cl)cc32)CC1	99.2*	97.8
CCCCCCCCOC(=O)CCn1[nH]c(=O)c2ccccc2c1=O	-22.2	3.4
O=c1[nH]c(NC2CCCCC2)nnc1Cc1ccccc1	16.5	10.6
Cc1ccc(Cn2nnnc2CN2CCC(O)(c3ccc(F)cc3)CC2)cc1	2.3	69.3*
CCc1nnc(N2C(=O)c3cccc4cccc(c34)C2=O)s1	13.8	7.0
Cc1ccc2c(c1)N(CC(=O)N1CCCCCC1)C(=O)CO2	3.4	-22.7
CCn1c(=O)cc(OCC(=O)N(C)C2CCCCC2)c2ccccc21	20.5	22.5
COC(=O)[C@@H]1[C@@H](C#N)C2(c3ccccc3-c3ccccc32)N(c2ccc(Cl)cc2)N1C#N	4.2	12.7
CCc1ccc(NC(=O)CC2C(=O)Nc3c2c(=O)n(C)c(=O)n3C)cc1 (stereo not given)	30.7	/
CN1CCN(c2nc(-c3ccccc3)cc(C(F)(F)F)n2)CC1	-11.7	29.9
N/C(Cc1ccc([N+](=O)[O-])cc1)=N\OC(=O)c1ccc2ccccc2c1	63.9*	29.1
Cc1csc(NC(=O)c2cccn2C)n1	-4.3	51.1*
Cc1csc(NC(=O)CSc2nc(C)cs2)n1	10.2	15.9
CC1CCCCC1NC(=O)CSc1nnc(-c2ccccc2)n1N (stereo not given)	-23.1	19.4
COc1ccc(-n2nc(C(=O)Nc3ccc4c(c3)OCO4)c3ccccc3c2=O)c(OC)c1	-32.7	-17.0
CCOC(=O)c1ccc(NC(=O)CC2C(=O)N(c3ccc(F)cc3)C(=O)N2CCC(C)C)cc1 (stereo not given)	-0.2	24.9
COc1ccc(CCn2c(C)cc3c(c2=O)C(c2ccc4c(c2)OCO4)C(C#N)=C(N)O3)cc1OC (stereo not given)	14.0	-12.9
Cc1nc2ccc(-c3ccccc3)cc2o1	32.4*	4.7
CCc1ccc2[nH]c3nc(SCc4nnc(-c5ccc(C)cc5)o4)nnc3c2c1	-77.7	0.1
CCOC(=O)c1ccc(Nc2nc(C)cc(=O)[nH]2)cc1	15.2	18.4
Cc1cccc2cc(COC(=O)C3CCCCC3)c(=O)[nH]c12	-27.8	-10.0
SMILES	Yeast tox	Yeast eIF2B
Cc1cc(N2CCN(C(=O)c3ccco3)CC2)n2ncc(-c3ccccc3)c2n1	93.8*	91.7
COc1ccc2c(c1)CCc1c(C(=O)N3CCCc4ccccc43)noc1-2	-10.0	35.6
CCOc1ccc(-n2nc(C(=O)N3CCOCC3)c3ccccc3c2=O)cc1	-11.1	58.9*
CCCc1nnc(NC(=O)CCCN2C(=O)c3ccccc3C2=O)s1	11.9	8.8
C1CCN(c2c3c(nc4nnnn24)CCCC3)CC1	2.6	1.8
Cn1c(=O)[nH]c(=O)c2[nH]c(N(Cc3ccccc3)Cc3ccccc3)nc21	-0.4	38.4
Cc1ccc(N2CC(C(=O)Nc3nccs3)CC2=O)cc1Cl (stereo not given)	-2.3	/
COc1cccc(C2c3c(oc4ccc(Cl)cc4c3=O)C(=O)N2c2cc(C)on2)c1OC (stereo not given)	16.2	21.8
COc1ccc(-n2c(SCC(=O)NCC3CCCO3)nc3ccccc32)cc1 (stereo not given)	4.0	20.4
CCOC(=O)/C=c1\sc2n(c1=O)CCN=2	-14.5	38.4
CCOC(=O)C1CCCN(C(=O)c2cc3c(C)nc4ccccc4c3o2)C1 (stereo not given)	-26.9	65.0*
CCSc1nnc(NC(=O)c2ccccn2)s1	66.2*	82.5
Cc1c(C(N)=O)sc2nc(-c3ccccc3)cn12	6.6	17.5
S=C(Nc1ccc2c(c1)OCO2)NC1CCN(Cc2ccccc2)CC1	5.2	/
CCCOc1ccc(N2C(=O)CC(SC(=NCC)Nc3cccc(F)c3)C2=O)cc1 (stereo not given)	-44.3	52.7*
COc1ccc(-c2cc(-c3ccccc3O)[nH]n2)cc1OC	5.0	17.4
Cc1ccc(-c2noc(CSc3ccccc3)n2)cc1	8.3	21.4
CCOC(=O)C1(CC)NC(c2ccco2)C2C(=O)N(C)C(=O)C21 (stereo not given)	17.9	-20.9
COCCn1c(=O)c2c3c(sc2n(CC(N)=O)c1=O)CCCC3	-8.8	-3.0
COc1ccccc1-n1nc(C(=O)Nc2ccc3c(c2)OCO3)c2ccccc2c1=O	-13.2	50.2*
Cc1cccn2c(=O)c(C=O)c(N3CCCCCC3)nc12	-3.5	/
Cc1cc(N2CCOCC2)n2ncc(-c3ccccc3)c2n1	2.8	-1.1
O=C(Nc1cccnc1)c1ccccc1Oc1ccccc1	-5.1	63.7*
COC(=O)[C@H](CC(C)C)NC(=O)N1CCN(c2cccc(C(F)(F)F)c2)CC1	5.2	12.0

Compound activity from PubChem.
